From PubChem
PKA-R2B act: PKA-R2B complex activation | AID 504700 | PKA-R2B holoenzyme dissociation, Cy5-IP20 fluorescence polarization; R2B truncated from residue 108, S112A mutant; 0% DMSO only, 100% 113 µM cGMP | P22694+P31323 | activation, % at 11.4 µM | 0.079% of 340,000 active;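 active = activation above a cutoff set at the mean over all compounds plus 3 SD, cut at about 18% in these data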;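 also: higher means more holoenzyme dissociation and a rise in polarization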
Tn7 DDE FP: DD(E)-Tn7 binding inhibition, primary FP screen; P02675; FP displacement of FITC-Tn7 peptide from fibrin DD(E); 0% = median of compound wells per plate; inhibition, % at 8.3 µM; 0.13% of 370,000 active; AID 720508;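 active = inhibition above the mean of compounds falling within the control limits plus 3 SD of them, cut at about 14% in these data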
Target sequence (P02675 whole entry, looked up): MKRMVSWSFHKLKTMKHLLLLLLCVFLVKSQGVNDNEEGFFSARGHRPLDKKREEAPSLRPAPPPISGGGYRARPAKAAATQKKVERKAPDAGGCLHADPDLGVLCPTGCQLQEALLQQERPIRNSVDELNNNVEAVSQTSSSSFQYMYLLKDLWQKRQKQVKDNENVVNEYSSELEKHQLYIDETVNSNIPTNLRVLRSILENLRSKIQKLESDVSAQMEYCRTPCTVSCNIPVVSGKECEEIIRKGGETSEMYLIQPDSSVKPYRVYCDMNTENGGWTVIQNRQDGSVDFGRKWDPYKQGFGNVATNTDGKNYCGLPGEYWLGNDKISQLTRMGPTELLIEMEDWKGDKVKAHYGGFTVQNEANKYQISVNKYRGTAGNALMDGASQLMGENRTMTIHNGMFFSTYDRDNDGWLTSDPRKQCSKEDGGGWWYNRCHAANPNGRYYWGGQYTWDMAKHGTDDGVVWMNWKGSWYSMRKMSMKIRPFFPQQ
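Also added: labelled Tn7 tracer, 0.1 µM; Assay system: human fibrin DD(E) protein; Amount: 2 µM fibrin DD(E); Schedule: 10 min compound pre-incubation, 3 h probe incubation at room temperature; Repeats: one replicate per compound; Read-out basis: percent inhibition; Measured by: fluorescence polarization of the labelled Tn7 tracer.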
Neddylation inh: inhibitors of human cullin neddylation; P61081+Q13564; TR-FRET cullin neddylation, biochemical; inhibition, % at 25 µM; 0.58% of 360,000 active; AID 651699; in the data active = inhibition above about 36%
PKA-R1A activ: activates the PKA-R1A holoenzyme complex. P00514+P68181. PKA-R1A dissociation, Cy5-IP20 fluorescence polarization; scaled: DMSO 0%, 113 µM cGMP 100%. activation, % at 11.4 µM. 0.083% of 340,000 active;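 active = percent activation above the mean of all tested compounds plus 3 SD, cut at about 19% in these data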;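 also: higher means more PKAc released from R1A so a rise in polarization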
Tn6 DDE FP: DD(E)-Tn6 binding inhibition, primary FP screen; Fibrin DD(E) TRITC-Tn6 fluorescence polarization displacement; AID 720509; 0.21% of 370,000 active; inhibition, % at 8.3 µM;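 active = inhibition above a per-campaign cutoff: mean of compounds within control limits plus 3 SD, cut at about 15% in these data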
Neddyl conf: confirmation of human cullin neddylation inhibitors; calls only at 25 µM; TR-FRET cullin neddylation biochemical assay; 13% of 1,800 active; shares compounds with Neddylation inh; AID 652217; in the data active = inhibition above about 40%;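 also: neddylation substrate is the cullin 1 ring ligase complex with SKP2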
Each line names hits and unclear results; the compound was inactive in the other large screens (follow-up assays come after a bar, where shown). Only some compounds are listed: those with a hit (about 1% of all), similar ones and a draw of the others.

Cc1cccc2cc(C#N)c(N3CCN(C)CC3)nc12	none
O=S(=O)(Nc1ccc(-c2nc3ccccc3o2)cc1)c1ccccc1	Neddylation inh 43
Cc1ccccc1CNC(=O)C1C2C=CC3(CN(Cc4ccccc4)C(=O)C13)O2 (stereo unspecified)	none (no result: PKA-R2B act, Neddylation inh, PKA-R1A activ)
COc1ccc2oc(C(=O)OCC(=O)NCc3ccc(OC)c(OC)c3)c(C)c2c1	Neddylation inh 43 | Neddyl conf inactive
CCNC(=O)C1CCCN(C(=O)c2cccs2)CC1 (stereo unspecified)	none (no result: PKA-R2B act, PKA-R1A activ)
COC(=O)[C@]12C[C@H](CC(=O)NCCC(C)C)C(=O)N(Cc3ccco3)C1=C[C@H](C1CCCC1)O[C@@H]2C	none (no result: PKA-R2B act, Neddylation inh, PKA-R1A activ)
CC(=O)Nc1ccc(S(=O)(=O)Nc2cccc3cccnc23)cc1	Neddylation inh 43 | Neddyl conf active
Cc1ccc(-c2n[nH]c(=S)n2/N=C/C=C/c2ccccc2[N+](=O)[O-])cc1	none
CCOc1cc(/C=C(\CC(=O)O)c2nc3ccccc3s2)ccc1OC	none
CN(C)c1ccc(/C=N/NC(=O)CCc2nc3ccccc3[nH]2)cc1	Neddylation inh 41 | Neddyl conf active
COc1ccc(S[C@]2(C(=O)N(C)C)CC(=O)N(C(=O)c3ccccc3)[C@@H]2c2ccc(OC)cc2)cc1	none (no result: PKA-R2B act, Neddylation inh, PKA-R1A activ)
CCOc1ccc(-c2c(C(=O)N/N=C/c3c[nH]c4ccccc34)nnn2-c2nonc2N)cc1	Neddylation inh 42 | Neddyl conf inactive
Cc1ccc(C(=O)N2CCN(c3ccc(N4CCOCC4)nn3)CC2)cc1	Neddylation inh 61
COCc1ccc(CN2CCc3c([nH]c4ccccc34)C2CC(C)C)o1 (stereo unspecified)	Neddylation inh 40 | Neddyl conf inactive
CS(=O)(=O)Nc1ccccc1C(=O)NCCSc1ccccc1	Neddylation inh 42 | Neddyl conf inactive
COc1cccc(CNc2ccc3[nH]c(=O)[nH]c3c2)c1OCc1ccc(F)cc1	Neddylation inh 43 | Neddyl conf inactive
COc1ccc(C(=O)CCC(=O)N2CCN(c3ccc(N4CCOCC4)nn3)CC2)cc1	Neddylation inh 44
O=C(N[C@H](C(=O)N1CCC[C@H]1C(=O)NCCc1ccccc1Cl)c1ccccc1)C1CCCC1	none (no result: PKA-R2B act, Neddylation inh, PKA-R1A activ)
CC(=O)N1CCC2(CC1)C/C(=N\NC(=S)Nc1ccccc1F)c1cc(O)ccc1O2	none
Cc1cc(C(=O)O[C@H]2CCC[C@@]3(C(=O)N(Cc4ccccc4)c4ccccc43)[C@H]2NC(=O)CCc2ccccc2)no1	none (no result: PKA-R2B act, Neddylation inh, PKA-R1A activ)
CCOC(=O)C1CC(=O)c2cc(OC)c(OC)cc2C1 (stereo unspecified)	Neddylation inh 42.1
C=CCn1c(SCC(=O)Nc2ccccc2OCC)nnc1-c1ccc(C(C)(C)C)cc1	none (no result: PKA-R2B act, Neddylation inh, PKA-R1A activ)
COC(=O)c1ccc(CNC(=O)COC(=O)/C=C/c2cccc(OC)c2)cc1	Neddylation inh 46.0 | Neddyl conf inactive
CC(C)NC(=O)N[C@H]1C[C@@H]2O[C@@H](CO)CC[C@@H]2O[C@@H]1CCc1ccc(-c2ccccc2F)cc1	none (no result: PKA-R2B act, Neddylation inh, PKA-R1A activ)
COc1cccc(CNC(=O)CN2CCCc3ccccc32)c1	none (no result: PKA-R2B act, Neddylation inh, PKA-R1A activ)
Cc1cc(NS(=O)(=O)c2ccc(NC(=O)c3cc4c(=O)n5ccccc5nc4s3)cc2)nc(C)n1	Neddylation inh 66 | Neddyl conf active
CCSc1nc(-c2ccccc2)c(-c2ccccc2)n1CC(O)CO (stereo unspecified)	Neddylation inh 44 | Neddyl conf inactive
COc1cc2c(cc1OC)C1=C(C#N)CCC(=NC(=O)c3ccc(Cl)cc3)N1CC2	none
CCCCNC(=O)C[C@H]1C[C@@]2(C(=O)OC)C(=C[C@H](C(C)(C)C)O[C@@H]2C)N(Cc2ccc3c(c2)OCO3)C1=O	none (no result: PKA-R2B act, Neddylation inh, PKA-R1A activ)
COc1cccc(C(c2c(NC(=O)c3ccco3)sc(C)c2C)N2CCOCC2)c1 (stereo unspecified)	Neddylation inh 43.3
COC(=O)C1=C(N)Oc2cc(C)n(CC3CCCO3)c(=O)c2C1c1ccccc1OC (stereo unspecified)	none
Cc1cccc(OCC(=O)N/N=C/c2ccc(N(C)C)cc2)c1	Neddylation inh 43 | Neddyl conf active
Cc1cccc(C)c1NC(=O)c1ccc(OCc2c(C)noc2C)cc1	Neddylation inh 50 | Neddyl conf inactive
NC(=O)c1c(NC(=O)c2cccc(N3C(=O)CCC3=O)c2)sc2c1CCCCC2	Neddylation inh 52
Cc1noc(C)c1NC(=O)Nc1ccc2c(c1)C(=O)N([C@@H](C)CO)C[C@@H](C)[C@H](CN(C)S(=O)(=O)c1ccc(F)cc1)OCCCC[C@H](C)O2	none (no result: PKA-R2B act, Neddylation inh, PKA-R1A activ)
